Laboratory results taken from ChEMBL document CHEMBL1155805 (J Med Chem, 2008).

How the values were obtained:
[1] = target: T1, 5-hydroxytryptamine receptor 1A (Rattus norvegicus, UniProt P19327); assay: Displacement of [3H]8-OH-DPAT from 5HT1A receptor in CRL:CD(SD)BR-COBS rat hippocampus; assay type: tissue-based
T1 sequence (P19327 whole entry): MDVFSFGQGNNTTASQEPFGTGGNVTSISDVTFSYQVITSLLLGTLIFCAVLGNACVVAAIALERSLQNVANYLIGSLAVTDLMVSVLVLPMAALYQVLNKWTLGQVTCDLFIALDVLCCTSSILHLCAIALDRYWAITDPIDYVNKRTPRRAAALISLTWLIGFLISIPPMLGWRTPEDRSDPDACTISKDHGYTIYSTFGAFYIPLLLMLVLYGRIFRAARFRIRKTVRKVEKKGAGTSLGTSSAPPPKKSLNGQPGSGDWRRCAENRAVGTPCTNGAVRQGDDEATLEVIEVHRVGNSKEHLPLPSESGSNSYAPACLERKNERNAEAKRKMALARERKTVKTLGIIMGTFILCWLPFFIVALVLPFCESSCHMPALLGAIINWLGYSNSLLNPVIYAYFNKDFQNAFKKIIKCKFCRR
Procedure, shortened: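 Rat hippocampus homogenized in 50 mM Tris·HCl pH 7.4, spun at 50000g, warmed 10 min at 37 °C, washed, then resuspended in 50 mM Tris·HCl pH 7.7 with 10 µM pargyline and 4 mM CaCl2. Incubation used 1 nM [3H]8-OH-DPAT for 30 min at 25 °C. Nonspecific binding was defined with 10 µM 5-HT. Separation was by filtration. Ki is the mean ± SD of three experiments.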

[2] = Displacement of [3H]prazosin from adrenergic receptor alpha1 in CRL:CD(SD)BR-COBS rat brain cortex
Procedure, shortened: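 Cortical membranes were washed (50000g, 10 min at 37 °C) and suspended in 50 mM Tris·HCl pH 7.7 with 10 µM pargyline and 0.1% ascorbic acid. Incubation used 0.2 nM [3H]prazosin for 30 min at 25 °C. Nonspecific binding was defined with 3 µM phentolamine. Filtration was used. Ki is the mean ± SD of three experiments.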

Rattus norvegicus = species on record: Rattus norvegicus; assay: Ratio of Ki for adrenergic receptor alpha1 to Ki for 5HT1A receptor in CRL:CD(SD)BR-COBS rat brain
[3] = target: T2, 5-hydroxytryptamine receptor 1A (Rattus norvegicus) (UniProt P19327); assay: Agonist activity at 5HT1A receptor in CRL:CD(SD)BR-COBS rat hippocampus assessed as increase in [35S]GTPgammaS binding relative to 5-hydroxytryptamine; assay type: functional, tissue-based
T2 sequence (whole entry): T1 sequence (P19327 whole entry)
Procedure, shortened: (§1)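 Rat hippocampal membranes (200 µg protein/sample), washed in 50 mM Tris·HCl and resuspended in pH 7.7 Tris with 10 µM pargyline and 4 mM CaCl2. Graded drug concentrations were applied, with 20 min preincubation at 37 °C, then 45 min at 37 °C with 0.1 nM [35S]GTPγS. Nonspecific binding was set with 10 µM GTPγS, followed by GF/B filtration. EC50 and Emax (vs 5-HT) came from curve fitting. Mean ± SD, three experiments.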

D(1A) dopamine receptor = D(1A) dopamine receptor (Rattus norvegicus, UniProt P18901); assay: Displacement of [3H]SCH23390 from dopamine D1 receptor in CRL:CD(SD)BR-COBS rat brain striatum
Procedure, shortened: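 Striatal membranes were washed (50000g spins, 10 min at 37 °C), then held in 50 mM Tris·HCl pH 7.4 with 10 µM pargyline, 120 mM NaCl, 5 mM KCl, 2 mM CaCl2, 1 mM MgCl2 and 0.1% ascorbic acid. Incubation used 0.4 nM [3H]SCH23390 for 15 min at 25 °C. Nonspecific binding was defined with 10 µM (-)-cis-flupentixol. Filtration was used. Ki is the mean ± SD of three experiments.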

D(2) dopamine receptor = D(2) dopamine receptor (Rattus norvegicus, UniProt P61169); assay: Displacement of [3H]spiperone from dopamine D2 receptor in CRL:CD(SD)BR-COBS rat brain striatum
[4] = target: 5-hydroxytryptamine receptor 2A (Rattus norvegicus, UniProt P14842); assay: Displacement of [3H]ketanserin from 5HT2A receptor in CRL:CD(SD)BR-COBS rat brain cortex
Procedure, shortened: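 Cortex homogenate was washed, including 10 min at 37 °C, and resuspended in 50 mM Tris·HCl pH 7.7. Incubation used 0.35 nM [3H]ketanserin for 15 min at 37 °C. Nonspecific binding was defined with 1 µM methysergide. Filtration was used. Ki is the mean ± SD of three experiments.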

[5] = target: T1, 5-hydroxytryptamine receptor 1A; assay: Antagonist activity at 5HT1A receptor in CRL:CD(SD)BR-COBS rat hippocampus assessed as inhibition of 5-hydroxytryptamine-induced increase in [35S]GTPgammaS binding; assay type: functional, tissue-based
Procedure, shortened: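 Hippocampal membranes (rat, 200 µg protein/sample) were prepared as for 5-HT1A binding. Antagonists were tested at several concentrations with 10 µM 5-HT: 20 min preincubation at 37 °C, then 45 min at 37 °C with 0.1 nM [35S]GTPγS. Nonspecific binding was set with 10 µM GTPγS, followed by filtration. IC50 was fitted and converted to Ki by Cheng–Prusoff. Mean ± SD of three experiments.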

[6] = target: T1, 5-hydroxytryptamine receptor 1A; assay: Agonist activity at 5HT1A receptor in CRL:CD(SD)BR-COBS rat hippocampus assessed as increase in [35S]GTPgammaS binding; assay type: functional, tissue-based
Procedure, shortened: as §1, with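 “filtration.” for “filtration. EC50 and Emax (vs 5-HT) came from curve fitting.”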

Chain of D(1A) dopamine receptor (P18901 whole entry): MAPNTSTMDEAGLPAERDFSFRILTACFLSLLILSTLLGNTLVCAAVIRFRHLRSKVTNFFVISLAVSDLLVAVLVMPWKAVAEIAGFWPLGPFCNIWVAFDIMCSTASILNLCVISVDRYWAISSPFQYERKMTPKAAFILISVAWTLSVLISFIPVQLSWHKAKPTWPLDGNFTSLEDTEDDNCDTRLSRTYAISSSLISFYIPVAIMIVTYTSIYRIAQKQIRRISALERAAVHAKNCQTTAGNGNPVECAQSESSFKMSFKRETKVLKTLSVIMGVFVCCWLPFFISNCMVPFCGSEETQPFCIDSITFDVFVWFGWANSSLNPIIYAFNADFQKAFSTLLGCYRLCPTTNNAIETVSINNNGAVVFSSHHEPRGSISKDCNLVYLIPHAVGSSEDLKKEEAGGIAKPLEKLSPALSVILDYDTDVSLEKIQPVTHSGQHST
Chain of 5-hydroxytryptamine receptor 2A (P14842 whole entry): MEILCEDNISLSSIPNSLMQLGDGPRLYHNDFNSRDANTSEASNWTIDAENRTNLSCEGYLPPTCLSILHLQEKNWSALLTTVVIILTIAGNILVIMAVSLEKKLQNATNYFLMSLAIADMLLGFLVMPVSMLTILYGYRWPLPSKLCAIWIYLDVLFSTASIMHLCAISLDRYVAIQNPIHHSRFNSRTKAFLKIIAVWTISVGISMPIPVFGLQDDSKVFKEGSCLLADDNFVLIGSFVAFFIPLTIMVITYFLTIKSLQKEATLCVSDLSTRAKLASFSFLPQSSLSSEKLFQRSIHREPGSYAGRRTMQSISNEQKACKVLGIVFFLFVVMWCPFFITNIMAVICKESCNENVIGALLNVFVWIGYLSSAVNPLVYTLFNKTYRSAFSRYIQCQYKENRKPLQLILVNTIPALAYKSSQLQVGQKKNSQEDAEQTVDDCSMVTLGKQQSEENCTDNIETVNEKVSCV
Chain of D(2) dopamine receptor (P61169 whole entry): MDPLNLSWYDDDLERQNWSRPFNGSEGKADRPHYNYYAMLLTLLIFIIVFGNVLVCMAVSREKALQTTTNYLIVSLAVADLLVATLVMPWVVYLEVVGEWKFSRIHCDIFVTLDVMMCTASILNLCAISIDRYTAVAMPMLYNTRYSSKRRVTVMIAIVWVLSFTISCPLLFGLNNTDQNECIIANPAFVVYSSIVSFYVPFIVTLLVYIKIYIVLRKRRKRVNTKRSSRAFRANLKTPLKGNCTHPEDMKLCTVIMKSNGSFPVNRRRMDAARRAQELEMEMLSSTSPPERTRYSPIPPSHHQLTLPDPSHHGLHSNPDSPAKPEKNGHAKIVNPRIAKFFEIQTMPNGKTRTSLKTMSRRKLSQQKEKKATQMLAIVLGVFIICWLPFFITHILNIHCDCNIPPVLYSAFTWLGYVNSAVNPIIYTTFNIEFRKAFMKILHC

| SMILES | Ki [1] | Ki [2] | Ratio Ki (Rattus norvegicus) | Emax [3] | Ki (D(1A) dopamine receptor) | Ki (D(2) dopamine receptor) | Ki [4] | Ki [5] | EC50 [6] |
| --- | --- | --- | --- | --- | --- | --- | --- | --- | --- |
| COc1ccccc1N1CCN(CCCSc2nc3cc(Cl)ccc3o2)CC1 | 0.88 nM | 46.7 nM | 53 | – | – | – | – | – | – |
| COc1ccccc1N1CCN(CCSc2nc3ccccc3o2)CC1 | 67.2 nM | 276 nM | 4.11 | – | – | – | – | – | – |
| O=[N+]([O-])c1ccccc1N1CCN(CCCSc2nc3ccccc3s2)CC1 | 9.6 nM | 249 nM | 26 | – | – | – | – | – | – |
| O=[N+]([O-])c1ccccc1N1CCN(CCSc2nc3ccccc3s2)CC1 | 1700 nM | > 10000 nM | > 5.87 | – | – | – | – | – | – |
| COc1ccccc1N1CCN(CCSc2nc3ccccc3[nH]2)CC1 | 33.1 nM | 240 nM | 7.25 | – | – | – | – | – | – |
| COc1ccccc1N1CCN(CCSc2nc3ccccc3s2)CC1 | 31.2 nM | 207 nM | 6.63 | – | – | – | – | – | – |
| NCCc1c[nH]c2ccc(O)cc12 | – | – | – | 100% | – | – | – | – | – |
| O=[N+]([O-])c1ccccc1N1CCN(CCCSc2nc3ccccc3[nH]2)CC1 | 16.6 nM | 77.4 nM | 4.66 | – | – | – | – | – | – |
| O=[N+]([O-])c1ccccc1N1CCN(CCSc2nc3ccccc3[nH]2)CC1 | 95.2 nM | 457 nM | 4.8 | – | – | – | – | – | – |
| c1ccc(N2CCN(CCCSc3nc4ccccc4o3)CC2)nc1 | 1.6 nM | 98 nM | 61 | – | > 10000 nM | 429 nM | 174 nM | – | – |
| c1cnc(N2CCN(CCCSc3nc4ccccc4s3)CC2)nc1 | 2.5 nM | 328 nM | 131 | – | > 10000 nM | 532 nM | 183 nM | – | – |
| COc1ccccc1N1CCN(CCCSc2nc3ccccc3s2)CC1 | 0.29 nM | 33.2 nM | 114 | – | 1280 nM | 25.8 nM | 96.1 nM | 1.7 nM | – |
| CCc1cc2c(=O)n(N)c(SCCCN3CCN(c4ccccc4OC)CC3)nc2s1 | – | – | – | – | – | – | – | 7.4 nM | – |
| O=[N+]([O-])c1ccccc1N1CCN(CCCSc2nc3ccccc3o2)CC1 | 14.1 nM | 127 nM | 9 | – | – | – | – | – | – |
| O=C1c2ccccc2S(=O)(=O)N1CCCCN1CCN(c2ncccn2)CC1 [IPSAPIRONE] | – | 200 nM | 36 | – | – | – | – | – | – |
| COc1ccccc1N1CCN(CCCCCCSc2nc3ccccc3o2)CC1 | 0.52 nM | 52.5 nM | 101 | – | 922 nM | 46.6 nM | 207 nM | 1.3 nM | – |
| COc1ccccc1N1CCN(CCCCSc2nc3ccccc3s2)CC1 | 0.27 nM | 16.6 nM | 61 | – | 2000 nM | 58.3 nM | 106 nM | – | – |
| CCC1=CC2C(=O)N(N)C(SCCCN3CCN(c4ncccn4)CC3)=NC2S1 (stereo unspecified) | – | – | – | 38% | – | – | – | – | 1210 nM |
| c1ccc(N2CCN(CCCSc3nc4ccccc4s3)CC2)nc1 | 0.78 nM | 77.7 nM | 100 | 33% | 5630 nM | 462 nM | 78.8 nM | – | 204 nM |
| COc1ccccc1N1CCN(CCCSc2nc3cc(Cl)ccc3s2)CC1 | 1 nM | 21.9 nM | 22 | – | – | – | – | – | – |
| COc1ccccc1N1CCN(CCCSc2nc3ccccc3[nH]2)CC1 | 1 nM | 25.9 nM | 26 | – | – | – | – | – | – |
| COc1ccccc1N1CCN(CCCCSc2nc3ccccc3o2)CC1 | 0.094 nM | 78 nM | 830 | – | 1600 nM | 37.3 nM | 298 nM | 6.6 nM | – |
| COc1ccccc1N1CCN(CCCSc2nc3ccccc3o2)CC1 | 0.55 nM | 21.5 nM | 39 | – | – | – | – | – | – |
| O=[N+]([O-])c1ccccc1N1CCN(CCSc2nc3ccccc3o2)CC1 | 326 nM | 1920 nM | 5.87 | – | – | – | – | – | – |
| c1cnc(N2CCN(CCCSc3nc4ccccc4o3)CC2)nc1 | 14.9 nM | 1650 nM | 111 | – | – | – | – | – | – |
| COc1ccccc1N1CCN(CCCSc2nc3ccccc3n2C)CC1 | 0.27 nM | 20 nM | 74 | – | – | – | – | – | – |
| COc1ccccc1N1CCN(CCCCCCSc2nc3ccccc3s2)CC1 | 1.3 nM | 46 nM | 53 | – | – | – | – | – | – |
